Test results from publication PMC10262665 (Science (New York, N.Y.), 2023).
Read-outs that look alike come from different tables or passages of the source. Values belong to the compound of their own block, whether it stands above or below them.

Key:
[1] = molecular target: PKM2 (Homo sapiens, UniProt P14618); test: MIDAS protein-metabolite interaction screen; assay type: binding; settings: significant PMI Q < 0.01
Method in brief: (§1)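 Purified protein is separated from a defined metabolite library by a semipermeable dialysis membrane that passes metabolites but not protein, then incubated to relative equilibrium. Protein is denatured and removed. Metabolites in both chambers are quantified by flow injection analysis–MS, with methods optimized for each pool. The between-chamber fold change is normalized and corrected for nonspecific interactions.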

[2] = molecular target: T1, LDHA (Homo sapiens, UniProt P00338); test: LDH enzyme activity assay; assay type: biochemical; settings: for inhibition of LDHA enzyme activity: in vitro; for mode of LDHA inhibition: with respect to NAD and lactate
Method in brief: (§2)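 LDH isoform activity measured in vitro with test metabolites (adenosine nucleotides, CoA and acyl-CoAs) over a concentration range. IC50 is derived from the inhibition curves. Mode of inhibition is assessed against NAD and lactate.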

[3] = molecular target: T2, LDHB (Homo sapiens, UniProt P07195); test: LDH enzyme activity assay; assay type: biochemical; settings: in vitro
T2 sequence (P07195 whole entry): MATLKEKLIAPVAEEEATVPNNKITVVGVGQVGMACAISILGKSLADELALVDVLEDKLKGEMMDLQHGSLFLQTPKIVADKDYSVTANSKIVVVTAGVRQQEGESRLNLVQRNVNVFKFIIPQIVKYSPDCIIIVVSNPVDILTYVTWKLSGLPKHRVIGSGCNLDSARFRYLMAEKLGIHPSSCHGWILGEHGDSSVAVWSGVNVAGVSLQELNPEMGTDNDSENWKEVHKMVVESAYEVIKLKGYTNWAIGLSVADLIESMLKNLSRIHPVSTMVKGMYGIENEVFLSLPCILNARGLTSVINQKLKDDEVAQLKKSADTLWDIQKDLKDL
Method in brief: as §2

[4] = molecular target: T3, fumarase (Homo sapiens, UniProt P07954); test: Differential scanning fluorimetry; assay type: binding
T3 sequence (P07954 45-510): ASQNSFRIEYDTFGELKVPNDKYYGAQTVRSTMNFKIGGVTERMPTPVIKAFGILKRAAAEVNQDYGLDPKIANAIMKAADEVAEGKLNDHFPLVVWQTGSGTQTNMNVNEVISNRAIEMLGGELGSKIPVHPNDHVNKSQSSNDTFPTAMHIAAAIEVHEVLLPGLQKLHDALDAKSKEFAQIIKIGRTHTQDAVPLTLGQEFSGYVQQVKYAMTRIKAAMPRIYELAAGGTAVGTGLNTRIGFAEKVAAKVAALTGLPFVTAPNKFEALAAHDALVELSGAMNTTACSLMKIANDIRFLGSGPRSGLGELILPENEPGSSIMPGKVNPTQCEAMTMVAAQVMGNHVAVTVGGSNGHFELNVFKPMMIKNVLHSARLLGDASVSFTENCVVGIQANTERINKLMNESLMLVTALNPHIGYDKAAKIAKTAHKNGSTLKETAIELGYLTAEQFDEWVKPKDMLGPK

[5] = molecular target: T4, fumarase (FH) (Homo sapiens, UniProt P07954); test: MIDAS protein-metabolite interaction screen; assay type: binding; settings: significant PMI Q < 0.01
T4 sequence (P07954 45-510): T3 sequence (P07954 45-510)
Method in brief: as §1

[6] = molecular target: T3, fumarase; test: Fumarase kinetic assays; assay type: biochemical
[7] = molecular target: T2, LDHB; test: Differential scanning fluorimetry; assay type: binding
[8] = molecular target: T1, LDHA; test: Differential scanning fluorimetry; assay type: binding
[9] = molecular target: T2, LDHB; test: Binding to palmitoyl-CoA immobilized on agarose beads
Method in brief: (§3)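 Pull-down of LDH protein on palmitoyl-CoA immobilized on agarose beads. Competition with free palmitoyl-CoA, with buffer alone or acetyl-CoA as comparators.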

[10] = molecular target: T1, LDHA; test: as above
Method in brief: as §3

[11] = molecular target: T5, FBP1 (Homo sapiens, UniProt P09467); test: MIDAS protein-metabolite interaction screen; assay type: binding; settings: significant PMI Q < 0.01
T5 sequence (P09467 1-338): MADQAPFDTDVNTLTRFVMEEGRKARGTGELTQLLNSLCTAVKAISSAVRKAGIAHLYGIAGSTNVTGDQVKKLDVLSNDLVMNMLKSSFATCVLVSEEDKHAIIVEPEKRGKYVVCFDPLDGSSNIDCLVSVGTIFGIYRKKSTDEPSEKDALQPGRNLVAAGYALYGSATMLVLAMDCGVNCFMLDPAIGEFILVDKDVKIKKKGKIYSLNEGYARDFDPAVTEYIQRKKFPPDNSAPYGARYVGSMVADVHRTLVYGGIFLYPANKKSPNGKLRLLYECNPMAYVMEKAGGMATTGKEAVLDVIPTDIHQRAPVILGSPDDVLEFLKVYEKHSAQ
Method in brief: as §1

[12] = molecular target: T6, FBP2 (Homo sapiens, UniProt O00757); test: MIDAS protein-metabolite interaction screen; assay type: binding; settings: significant PMI Q < 0.01
T6 sequence (O00757 1-339): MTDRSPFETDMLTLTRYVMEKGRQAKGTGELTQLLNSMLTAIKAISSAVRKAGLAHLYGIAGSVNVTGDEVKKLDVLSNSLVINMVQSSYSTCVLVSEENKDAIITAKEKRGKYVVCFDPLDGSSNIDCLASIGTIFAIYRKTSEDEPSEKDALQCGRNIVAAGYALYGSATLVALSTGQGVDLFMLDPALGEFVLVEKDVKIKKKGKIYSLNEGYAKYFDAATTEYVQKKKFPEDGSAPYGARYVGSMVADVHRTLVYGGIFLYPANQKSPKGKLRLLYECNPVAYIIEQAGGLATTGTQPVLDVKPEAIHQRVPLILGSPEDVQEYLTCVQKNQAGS
Method in brief: as §1

[13] = molecular target: T7, phosphofructokinase (PFKP) (Homo sapiens, UniProt Q01813); test: MIDAS protein-metabolite interaction screen; assay type: binding; settings: significant PMI Q < 0.01
T7 sequence (Q01813 1-784): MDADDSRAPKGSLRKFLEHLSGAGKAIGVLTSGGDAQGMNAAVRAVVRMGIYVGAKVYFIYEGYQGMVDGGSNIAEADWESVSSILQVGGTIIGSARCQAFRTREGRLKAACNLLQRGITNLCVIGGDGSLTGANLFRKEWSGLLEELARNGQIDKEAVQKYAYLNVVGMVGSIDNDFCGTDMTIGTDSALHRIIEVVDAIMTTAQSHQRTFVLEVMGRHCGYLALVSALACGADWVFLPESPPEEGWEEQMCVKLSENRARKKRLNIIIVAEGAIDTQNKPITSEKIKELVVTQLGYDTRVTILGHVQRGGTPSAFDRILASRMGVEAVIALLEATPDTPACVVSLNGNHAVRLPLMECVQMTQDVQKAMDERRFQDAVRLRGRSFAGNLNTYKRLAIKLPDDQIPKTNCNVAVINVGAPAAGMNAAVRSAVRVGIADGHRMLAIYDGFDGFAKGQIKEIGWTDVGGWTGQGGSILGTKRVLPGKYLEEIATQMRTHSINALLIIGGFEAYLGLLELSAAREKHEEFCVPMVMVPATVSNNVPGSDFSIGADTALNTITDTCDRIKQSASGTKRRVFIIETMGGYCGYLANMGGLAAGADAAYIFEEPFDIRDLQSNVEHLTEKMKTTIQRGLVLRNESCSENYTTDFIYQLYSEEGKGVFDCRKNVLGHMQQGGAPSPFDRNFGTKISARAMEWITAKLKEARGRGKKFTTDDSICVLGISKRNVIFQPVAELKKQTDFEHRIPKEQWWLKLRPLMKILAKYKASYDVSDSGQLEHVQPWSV
Method in brief: as §1

[14] = molecular target: glucose-6-phosphate isomerase (GPI) (Homo sapiens, UniProt P06744); test: MIDAS protein-metabolite interaction screen; assay type: binding; settings: significant PMI Q < 0.01
Method in brief: as §1

[15] = molecular target: T8, ENO1 (Homo sapiens, UniProt P06733); test: Differential scanning fluorimetry; assay type: binding
T8 sequence (P06733 whole entry): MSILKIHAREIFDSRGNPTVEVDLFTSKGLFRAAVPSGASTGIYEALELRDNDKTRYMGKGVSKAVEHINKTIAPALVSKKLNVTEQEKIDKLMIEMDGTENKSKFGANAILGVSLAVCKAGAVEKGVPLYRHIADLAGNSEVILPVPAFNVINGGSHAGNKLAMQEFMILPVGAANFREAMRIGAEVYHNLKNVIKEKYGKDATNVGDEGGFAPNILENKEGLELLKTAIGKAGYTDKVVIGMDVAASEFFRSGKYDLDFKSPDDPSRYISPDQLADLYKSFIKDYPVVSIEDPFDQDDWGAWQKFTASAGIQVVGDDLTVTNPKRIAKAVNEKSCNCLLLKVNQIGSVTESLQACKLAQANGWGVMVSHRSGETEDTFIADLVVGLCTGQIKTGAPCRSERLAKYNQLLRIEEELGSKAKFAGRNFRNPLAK

[16] = system: enolase; test: In vitro enolase activity; assay type: biochemical, human
[17] = molecular target: T9, ENO2 (Homo sapiens, UniProt P09104); test: MIDAS protein-metabolite interaction screen; assay type: binding; settings: significant PMI Q < 0.01
T9 sequence (P09104 whole entry): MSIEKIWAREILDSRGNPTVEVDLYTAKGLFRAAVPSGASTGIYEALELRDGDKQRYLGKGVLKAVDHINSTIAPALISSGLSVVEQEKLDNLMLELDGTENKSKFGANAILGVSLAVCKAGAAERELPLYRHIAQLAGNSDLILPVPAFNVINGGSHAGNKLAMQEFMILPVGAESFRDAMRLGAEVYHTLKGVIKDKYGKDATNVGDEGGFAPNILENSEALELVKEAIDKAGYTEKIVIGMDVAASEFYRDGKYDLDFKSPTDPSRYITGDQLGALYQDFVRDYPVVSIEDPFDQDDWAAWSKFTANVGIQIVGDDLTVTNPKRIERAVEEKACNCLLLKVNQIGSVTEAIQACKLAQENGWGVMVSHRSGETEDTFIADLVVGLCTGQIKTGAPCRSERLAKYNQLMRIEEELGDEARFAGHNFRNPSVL
Method in brief: as §1

[18] = molecular target: T9, ENO2; test: Differential scanning fluorimetry; assay type: binding
[19] = molecular target: T8, ENO1; test: MIDAS protein-metabolite interaction screen; assay type: binding; settings: significant PMI Q < 0.01
Method in brief: as §1

Sequence of PKM2 (P14618 whole entry): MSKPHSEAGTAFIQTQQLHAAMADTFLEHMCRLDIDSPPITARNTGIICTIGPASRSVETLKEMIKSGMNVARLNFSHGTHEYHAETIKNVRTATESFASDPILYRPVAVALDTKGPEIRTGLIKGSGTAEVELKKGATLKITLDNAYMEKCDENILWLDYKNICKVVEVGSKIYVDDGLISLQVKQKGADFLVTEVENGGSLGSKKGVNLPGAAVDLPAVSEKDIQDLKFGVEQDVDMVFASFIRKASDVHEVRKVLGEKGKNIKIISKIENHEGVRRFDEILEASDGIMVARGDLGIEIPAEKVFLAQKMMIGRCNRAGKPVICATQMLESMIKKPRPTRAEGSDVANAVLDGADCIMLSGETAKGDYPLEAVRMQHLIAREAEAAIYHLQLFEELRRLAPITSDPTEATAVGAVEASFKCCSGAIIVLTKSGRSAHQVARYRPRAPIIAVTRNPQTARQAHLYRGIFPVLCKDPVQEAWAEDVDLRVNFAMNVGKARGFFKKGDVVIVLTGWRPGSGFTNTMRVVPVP

Compound: N[C@@H](Cc1cc(I)c(O)c(I)c1)C(=O)O [3,5-diiodo-L-tyrosine]
MIDAS protein-metabolite interaction [1]: interacted

Compound: CN1c2c(nc(N)[nH]c2=O)NCC1CNc1ccc(C(=O)N[C@@H](CCC(=O)O)C(=O)O)cc1 (stereo partly drawn) [5-MTHF, 5-methyltetrahydrofolate]
MIDAS protein-metabolite interaction [1]: interacted

Compound: Nc1ncnc2c1ncn2[C@@H]1O[C@H](COP(=O)(O)OP(=O)(O)O)[C@@H](O)[C@H]1O [ADP, adenosine diphosphate]
inhibition of LDHA enzyme activity [2]: only at supraphysiological concentrations | inhibition of LDHB enzyme activity [3]: only at supraphysiological concentrations

Compound: Nc1ncnc2c1ncn2[C@@H]1O[C@H](COP(=O)(O)O)[C@@H](O)[C@H]1O [AMP, adenosine monophosphate]
inhibition of LDHA enzyme activity [2]: only at supraphysiological concentrations | inhibition of LDHB enzyme activity [3]: only at supraphysiological concentrations

Compound: NC(CP(=O)(O)O)C(=O)O (stereo not drawn) [AP-3, 2-amino-3-phosphonopropionic acid]
Kd [4]: 980 µM | MIDAS protein-metabolite interaction [5]: putative interactor | inhibition of fumarase, mode [6]: competitively inhibited

Compound: Nc1ncnc2c1ncn2[C@@H]1O[C@H](COP(=O)(O)OP(=O)(O)OP(=O)(O)O)[C@@H](O)[C@H]1O [ATP, adenosine triphosphate]
Kd [7]: 697 µM | mode of LDHA inhibition [2]: competitive | Kd [8]: 636 µM | inhibition of LDHB enzyme activity [3]: inhibited only the LDHA isoform

Compound: CCCCCCCCCCCCCCCC(=O)SCCNC(=O)CCNC(=O)[C@H](O)C(C)(C)COP(=O)(O)OP(=O)(O)OC[C@H]1O[C@@H](n2cnc3c(N)ncnc32)[C@H](O)[C@@H]1OP(=O)(O)O [C16:0-CoA, palmitoyl-CoA]
protein species induced in DSF assay ([7]; LDHB, low-micromolar concentrations of ligand): thermostable species | disruption of protein binding to immobilized palmitoyl-CoA by free competitor ([9]; agarose beads): disrupted | affinity of direct interaction ([9]; from DSF and bead binding): low-micromolar affinity | IC50 ([2]; LDHA enzyme activity, acyl-CoAs): ~1 µM | mode of LDHA inhibition [2]: noncompetitive | protein species induced in DSF assay ([8]; LDHA, low-micromolar concentrations of ligand): thermolabile species | disruption of protein binding to immobilized palmitoyl-CoA by free competitor ([10]; agarose beads): disrupted | affinity of direct interaction ([10]; from DSF and bead binding): low-micromolar affinity

Compound: Nc1nc2c(ncn2[C@@H]2O[C@H](COP(=O)(O)OP(=O)(O)O)[C@@H](O)[C@H]2O)c(=O)[nH]1 [GDP, guanosine diphosphate]
MIDAS protein-metabolite interaction [1]: interacted

Compound: O=P(O)(O)OC[C@H]1O[C@H](OP(=O)(O)OP(=O)(O)O)[C@H](O)[C@@H]1O [PRPP, 5-phospho-D-ribose 1-diphosphate]
MIDAS protein-metabolite interaction [11]: interacted | MIDAS protein-metabolite interaction [12]: interacted

Compound: O=C(COP(=O)(O)O)[C@@H](O)[C@H](O)[C@H](O)COP(=O)(O)O [fructose 1,6-bisphosphate]
MIDAS protein-metabolite interaction [13]: interacted

Results, then the compound that gave them:

MIDAS protein-metabolite interaction [14]: interacted
Compound: O=C(CO)[C@@H](O)[C@H](O)[C@H](O)COP(=O)(O)O [fructose-6-phosphate]

Kd ([4]; read-out: apparent dissociation constant (Kd app), DSF, fumarase): 3870 µM
Compound: O=C(O)/C=C/C(=O)O [fumarate]

MIDAS protein-metabolite interaction [11]: showed an interaction | MIDAS protein-metabolite interaction [12]: only FBP1 showed an interaction
Compound: N[C@H]1C(O)O[C@H](COP(=O)(O)O)[C@@H](O)[C@@H]1O (stereo partly drawn) [glucosamine-6-phosphate]

MIDAS protein-metabolite interaction [14]: interacted
Compound: O=C[C@H](O)[C@@H](O)[C@H](O)[C@H](O)COP(=O)(O)O [glucose-6-phosphate]

Kd [15]: 1380 µM | inhibition of in vitro enolase activity [16]: only weakly inhibited | MIDAS protein-metabolite interaction [17]: most enriched metabolite | Kd [18]: 1150 µM | MIDAS protein-metabolite interaction [19]: most enriched metabolite
Compound: N[C@@H](COP(=O)(O)O)C(=O)O [pSer, phosphoserine]

MIDAS protein-metabolite interaction [13]: interacted
Compound: O=C(CO)[C@@H](O)[C@H](O)[C@H](O)[C@H](O)COP(=O)(O)O [sedoheptulose-7-phosphate]
